# Assay results: ChEMBL document CHEMBL1135723, “New type of metalloproteinase inhibitor: design and synthesis of new phosphonamide-based hydroxamic acids” (J Med Chem, 2002)
# What was measured:
# Interstitial collagenase = biological target: T1, Interstitial collagenase (Homo sapiens, UniProt P03956); experiment: Inhibitory activity against matrix metalloprotease-1 (MMP-1)(recombinant human collagenase-1).
# T1 sequence (P03956 whole entry): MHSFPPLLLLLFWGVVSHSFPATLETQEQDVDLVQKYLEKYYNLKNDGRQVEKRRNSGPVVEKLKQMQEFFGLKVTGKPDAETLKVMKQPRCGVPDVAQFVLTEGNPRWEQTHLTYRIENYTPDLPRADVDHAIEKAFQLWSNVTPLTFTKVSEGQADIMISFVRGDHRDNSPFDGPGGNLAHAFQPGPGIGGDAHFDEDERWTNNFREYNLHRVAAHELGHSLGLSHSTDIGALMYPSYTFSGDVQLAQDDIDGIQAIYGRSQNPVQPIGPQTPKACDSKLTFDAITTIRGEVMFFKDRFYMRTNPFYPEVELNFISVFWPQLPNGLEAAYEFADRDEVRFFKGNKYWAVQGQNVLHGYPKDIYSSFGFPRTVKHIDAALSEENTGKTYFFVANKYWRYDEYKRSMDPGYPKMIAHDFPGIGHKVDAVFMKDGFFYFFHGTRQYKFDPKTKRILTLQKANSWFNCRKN
# Stromelysin-1 = Stromelysin-1 (Homo sapiens, UniProt P08254); experiment: Inhibitory activity against matrix metalloprotease-3 (MMP-3)(stromelysin-1).
# Method in brief: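 Recombinant human MMP-3 activated with 1 mM p-aminophenylmercuric acetate, 1 h, 37 °C. Compound in 50 mM Tris, 150 mM NaCl, 10 mM CaCl2, 0.05% Brij-35, pH 7.5, preincubated with enzyme 10 min at 37 °C. Fluorescence-quenched peptide substrate added, 2 h at 37 °C; Ex/Em 320/405 nm. Ki from percent inhibition and substrate Km.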
# [1] = biological target: Disintegrin and metalloproteinase domain-containing protein 17 (Homo sapiens, UniProt P78536); experiment: Inhibitory activity against tumor necrosis factor alpha converting enzyme (TACE) from human acute monocytic leukemia cell line.
# [2] = biological target: T2, Disintegrin and metalloproteinase domain-containing protein 9 (Homo sapiens, UniProt Q13443); experiment: Inhibition of the heparin binding epidermal growth factor (HB-EGF) release from fibrosarcoma HT1080 transfectants expressing […] (AP) tagged HB-EGF stimulated by 12-O-tetradecanoylphorbol 13-acetate(TPA).
# T2 sequence (Q13443 whole entry): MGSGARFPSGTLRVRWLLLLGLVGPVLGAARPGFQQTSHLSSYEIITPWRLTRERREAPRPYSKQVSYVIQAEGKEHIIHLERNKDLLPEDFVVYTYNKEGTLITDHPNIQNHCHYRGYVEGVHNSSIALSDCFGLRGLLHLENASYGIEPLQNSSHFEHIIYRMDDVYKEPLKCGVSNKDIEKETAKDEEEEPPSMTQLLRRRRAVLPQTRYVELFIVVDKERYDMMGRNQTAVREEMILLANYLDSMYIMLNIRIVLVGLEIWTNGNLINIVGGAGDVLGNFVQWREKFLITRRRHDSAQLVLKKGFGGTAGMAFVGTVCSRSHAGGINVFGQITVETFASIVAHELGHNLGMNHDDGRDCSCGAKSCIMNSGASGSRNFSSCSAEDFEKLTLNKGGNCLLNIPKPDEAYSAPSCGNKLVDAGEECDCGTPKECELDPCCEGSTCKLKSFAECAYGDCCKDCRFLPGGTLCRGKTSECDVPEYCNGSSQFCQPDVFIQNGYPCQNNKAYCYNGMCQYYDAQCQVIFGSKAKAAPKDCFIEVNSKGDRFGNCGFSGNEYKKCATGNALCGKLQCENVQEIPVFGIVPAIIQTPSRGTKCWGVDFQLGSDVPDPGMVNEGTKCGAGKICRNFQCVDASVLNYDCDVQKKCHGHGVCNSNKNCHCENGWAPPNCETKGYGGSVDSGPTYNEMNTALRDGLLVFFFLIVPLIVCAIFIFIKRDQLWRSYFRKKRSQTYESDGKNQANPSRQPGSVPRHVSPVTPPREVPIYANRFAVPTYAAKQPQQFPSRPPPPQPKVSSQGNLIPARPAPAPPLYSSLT
# Method in brief: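 HT-1080 transfectants in MEM/10% FCS seeded at 2 × 10⁵ cells/well, grown 24 h, PBS-washed, preincubated 30 min with compound in MEM containing 1% DMSO. Stimulated with TPA (60 nM) for 60 min. Supernatant heated 10 min at 65 °C to kill endogenous phosphatases, then incubated 2 h with p-nitrophenyl phosphate (1 mg/mL) in 1 M diethanolamine, pH 9.8; A405. IC50 from a concentration series.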
# [3] = biological target: Matrix metalloproteinase-9 (Homo sapiens, UniProt P14780); experiment: Inhibitory activity against matrix metalloprotease-9 (MMP-9)(gelatinase-B).
# Chain of Matrix metalloproteinase-9 (P14780 whole entry): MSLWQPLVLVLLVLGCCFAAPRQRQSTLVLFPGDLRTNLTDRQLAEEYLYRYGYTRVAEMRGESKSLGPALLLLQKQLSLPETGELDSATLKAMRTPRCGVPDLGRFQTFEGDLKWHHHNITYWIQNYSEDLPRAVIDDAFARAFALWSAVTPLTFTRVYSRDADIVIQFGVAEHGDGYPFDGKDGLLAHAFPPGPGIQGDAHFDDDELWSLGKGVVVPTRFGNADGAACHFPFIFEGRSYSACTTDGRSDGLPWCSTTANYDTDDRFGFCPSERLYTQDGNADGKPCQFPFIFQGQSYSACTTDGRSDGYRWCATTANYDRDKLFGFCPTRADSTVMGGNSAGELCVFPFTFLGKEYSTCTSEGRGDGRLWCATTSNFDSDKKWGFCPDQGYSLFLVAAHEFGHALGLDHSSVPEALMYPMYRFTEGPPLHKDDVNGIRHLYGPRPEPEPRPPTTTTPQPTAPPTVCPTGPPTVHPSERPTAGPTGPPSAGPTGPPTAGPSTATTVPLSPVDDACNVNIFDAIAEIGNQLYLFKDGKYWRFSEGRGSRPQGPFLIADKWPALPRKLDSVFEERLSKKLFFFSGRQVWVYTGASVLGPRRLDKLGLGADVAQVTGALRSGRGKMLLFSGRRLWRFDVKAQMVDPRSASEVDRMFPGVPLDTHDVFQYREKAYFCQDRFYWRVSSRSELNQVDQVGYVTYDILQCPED
# Chain of Disintegrin and metalloproteinase domain-containing protein 17 (P78536 whole entry, the tested form may be a part): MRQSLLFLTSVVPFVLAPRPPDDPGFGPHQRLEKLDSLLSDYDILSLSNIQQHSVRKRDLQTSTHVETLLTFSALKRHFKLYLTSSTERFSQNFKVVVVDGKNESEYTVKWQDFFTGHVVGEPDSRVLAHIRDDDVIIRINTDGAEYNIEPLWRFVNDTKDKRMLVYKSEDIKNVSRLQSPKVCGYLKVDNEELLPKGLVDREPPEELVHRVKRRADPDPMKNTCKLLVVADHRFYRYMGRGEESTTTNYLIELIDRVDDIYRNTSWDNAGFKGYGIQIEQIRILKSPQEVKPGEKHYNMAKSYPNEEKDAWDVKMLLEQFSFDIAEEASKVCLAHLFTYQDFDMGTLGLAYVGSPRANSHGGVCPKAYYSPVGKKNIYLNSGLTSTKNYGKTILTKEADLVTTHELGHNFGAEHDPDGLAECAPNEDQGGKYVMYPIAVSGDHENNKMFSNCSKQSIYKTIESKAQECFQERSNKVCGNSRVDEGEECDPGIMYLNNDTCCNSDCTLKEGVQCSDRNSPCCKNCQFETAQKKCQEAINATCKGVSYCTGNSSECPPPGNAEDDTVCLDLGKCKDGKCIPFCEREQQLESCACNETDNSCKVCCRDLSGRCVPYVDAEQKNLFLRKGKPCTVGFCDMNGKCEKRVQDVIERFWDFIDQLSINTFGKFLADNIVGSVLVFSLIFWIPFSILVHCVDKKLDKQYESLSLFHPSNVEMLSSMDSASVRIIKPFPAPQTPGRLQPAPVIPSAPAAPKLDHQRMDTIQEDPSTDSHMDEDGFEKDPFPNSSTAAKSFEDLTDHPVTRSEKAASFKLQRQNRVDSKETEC
# Chain of Stromelysin-1 (P08254 whole entry): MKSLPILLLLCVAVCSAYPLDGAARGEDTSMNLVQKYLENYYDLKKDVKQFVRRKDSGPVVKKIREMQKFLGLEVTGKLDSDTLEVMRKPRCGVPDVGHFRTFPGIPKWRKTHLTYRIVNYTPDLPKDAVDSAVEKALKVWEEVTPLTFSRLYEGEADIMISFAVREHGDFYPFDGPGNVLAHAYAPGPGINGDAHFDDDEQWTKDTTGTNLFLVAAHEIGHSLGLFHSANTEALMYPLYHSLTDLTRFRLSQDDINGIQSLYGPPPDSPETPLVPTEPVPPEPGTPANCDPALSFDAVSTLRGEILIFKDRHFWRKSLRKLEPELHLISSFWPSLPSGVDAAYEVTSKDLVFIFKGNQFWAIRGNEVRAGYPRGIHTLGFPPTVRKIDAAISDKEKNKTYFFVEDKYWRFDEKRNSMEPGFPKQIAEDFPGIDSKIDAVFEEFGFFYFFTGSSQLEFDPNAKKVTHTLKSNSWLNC
SMILES,Ki (Interstitial collagenase) [nM],Ki (Stromelysin-1) [nM],Ki [1] [nM],IC50 [2] [nM],Ki [3] [nM]
COc1ccc(P(=O)(OC)N2Cc3ccccc3CC2C(=O)NO)cc1 (configuration not stated),3.64,2.95,8.92,70,2.03
CCCCCCOP(=O)(c1ccc(OC)cc1)N1Cc2ccccc2CC1C(=O)NO (configuration not stated),10.9,5.19,32.7,1600,6.57
CCN(CC)CCOP(=O)(c1ccc(OC)cc1)N1Cc2ccccc2CC1C(=O)NO (configuration not stated),10.7,82.4,33.2,1140,16.7
CCOP(=O)(c1ccc(OC)cc1)N1Cc2cc(N)ccc2CC1C(=O)NO (configuration not stated),10.7,12.3,37.4,190,11
CCOP(=O)(c1ccncc1)N1Cc2ccccc2CC1C(=O)NO (configuration not stated),17.4,190,777,2600,278
CCOP(=O)(c1ccc(OC)cc1)N1CCCC1C(=O)NO (configuration not stated),> 850,527,> 780,> 10000,316
CCOP(=O)(c1ccc(OC)cc1)N1Cc2[nH]c3ccccc3c2CC1C(=O)NO (configuration not stated),2.02,2.04,2.2,800,1.13
CCOP(=O)(c1cccc(F)c1)N1Cc2ccccc2CC1C(=O)NO (configuration not stated),27.1,51.4,22.8,830,80.1
CCOP(=O)(c1ccccc1)N1Cc2ccccc2CC1C(=O)NO (configuration not stated),11.4,34.9,11.2,370,42.7
CCOP(=O)(/C=C/c1ccccc1)N1Cc2ccccc2CC1C(=O)NO (configuration not stated),160,29.7,37.4,910,88.8
CCOP(=O)(c1ccc(F)cc1)N1Cc2ccccc2CC1C(=O)NO (configuration not stated),0.97,64.4,,300,51.9
CCOP(=O)(c1ccc(C)cc1)N1Cc2ccccc2CC1C(=O)NO (configuration not stated),4.9,72.9,500,1890,41.8
COc1ccc(P(=O)(OCCc2ccccn2)N2Cc3ccccc3CC2C(=O)NO)cc1 (configuration not stated),3.14,6.41,120,180,3.42
CCOP(=O)(c1ccc(OC)cc1)N1CCN(C(=O)OCc2ccccc2)CC1C(=O)NO (configuration not stated),20.1,14.9,7.99,430,5.2
CCOP(=O)(c1ccc(OC)cc1)N1Cc2ccsc2CC1C(=O)NO (configuration not stated),4.1,5.2,6.45,520,3.8
CCOP(=O)(c1ccccc1F)N1Cc2ccccc2CC1C(=O)NO (configuration not stated),24,47.8,73.6,1060,32.1
CCOP(=O)(c1ccc(Oc2ccncc2)cc1)N1Cc2ccccc2CC1C(=O)NO (configuration not stated),39.8,4.85,13.8,660,0.6
COc1ccc(P(=O)(OC(C)C)N2Cc3ccccc3CC2C(=O)NO)cc1 (configuration not stated),17.8,24.4,,2240,23.2

SMILES,Ki (Interstitial collagenase) [nM],Ki (Stromelysin-1) [nM],Ki [1] [nM],IC50 [2] [nM],Ki [3] [nM]
COc1ccc(P(=O)(OCCc2ccc(-c3ccccc3)cc2)N2Cc3ccccc3CC2C(=O)NO)cc1 (configuration not stated),7.33,12.8,90.2,3560,6.47
COc1ccc(P(=O)(OCC2CCCCC2)N2Cc3ccccc3CC2C(=O)NO)cc1 (configuration not stated),6.67,2.43,15.5,1340,4.56
CCO[P@](=O)(c1ccc(OC)cc1)N1Cc2ccccc2C[C@H]1C(=O)NO,> 850,> 650,> 780,> 10000,> 800
COc1ccc(P(=O)(OCCc2ccccc2)N2Cc3ccccc3CC2C(=O)NO)cc1 (configuration not stated),4.43,8.15,42.2,3110,5.22
CCOP(=O)(CCc1ccccc1)N1Cc2ccccc2CC1C(=O)NO (configuration not stated),20.8,11.6,14.2,700,38.3
CCOP(=O)(c1ccc(OC)cc1)N1Cc2nccnc2CC1C(=O)NO (configuration not stated),7.8,10.7,13.7,560,7
CCOCCOc1ccc(P(=O)(OCC)N2Cc3ccccc3CC2C(=O)NO)cc1 (configuration not stated),> 850,29.6,2.98,70,14.2
CCOP(=O)(c1ccc(Oc2ccccc2)cc1)N1Cc2ccccc2CC1C(=O)NO (configuration not stated),1.81,0.53,7.89,260,0.08
CCO[P@@](=O)(c1ccc(OC)cc1)N1Cc2ccccc2CC1C(=O)NO (some centres not stated),4.58,5.2,7.15,230,5.05
CCOP(=O)(c1cccs1)N1Cc2ccccc2CC1C(=O)NO (configuration not stated),18.7,67,59.6,890,59.2
CCCCOP(=O)(c1ccc(OC)cc1)N1Cc2ccccc2CC1C(=O)NO (configuration not stated),5.39,24,,810,9.12
CCOCCOP(=O)(c1ccc(OC)cc1)N1Cc2ccccc2CC1C(=O)NO (configuration not stated),6.75,5.43,18.9,510,6.36
CCO[P@@](=O)(c1ccc(OC)cc1)N1Cc2ccccc2C[C@H]1C(=O)NO,759,> 650,> 780,> 10000,349
CCOP(=O)(c1ccc(Oc2ccc(N)cc2)cc1)N1Cc2ccccc2CC1C(=O)NO (configuration not stated),6.5,0.5,21.7,1670,0.1
CCO[P@](=O)(c1ccc(OC)cc1)N1Cc2ccccc2CC1C(=O)NO (some centres not stated),> 850,> 650,> 780,> 10000,> 800
CCOP(=O)(c1ccc(N)cc1)N1Cc2ccccc2CC1C(=O)NO (configuration not stated),58.8,162,75.8,660,95.6
CCOP(=O)(c1ccc(-c2ccccc2)cc1)N1Cc2ccccc2CC1C(=O)NO (configuration not stated),9.65,4.36,50,1960,0.31
